Data published in ChEMBL document CHEMBL6092224, “The Discovery and Preclinical Profile of ALG-000184, a Prodrug of the Potent Hepatitis B Virus Capsid Assembly Modulator ALG-001075” (J Med Chem, 2024).
Each block holds one compound with its values, some of them ahead of it. Activity calls are given as the source filed them. The calls are words filed in the database; no cut-off is given here.

Columns and labels:
[1] = tested on: Mus musculus; test: Effect on HBsAg level in C57BL/6 mouse infected with AAV-Hepatitis B virus at 15 to 50 mg/kg, po qd for 56 days followed by induction of compound washout period for 14 days; assay type: functional, organism-based; details: dose 15-50 mg/kg, time 70.0 day
[2] = Toxicity in C57BL/6 mouse infected with AAV-Hepatitis B virus assessed as change in body weight at 15 mg/kg, po bid for 56 days followed by induction of compound washout period for 14 days; assay type: organism-based; details: in vivo, 1680 h, time 70 day
[3] = Half life in Cynomolgous monkey at 1 mg/kg, iv by LC-MS/MS analysis; assay type: ADME, organism-based, Macaca fascicularis; details: cynomolgus monkey, in vivo
Method in brief: (§1)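 Single dose to fasted male C57BL6 mice, Sprague-Dawley rats, beagle dogs and cynomolgus monkeys, either IV at 1 mg/kg or PO as a solution at 5 mg/kg, in 80% PEG 400 in water. Plasma concentrations were measured by LC-MS/MS. PK parameters come from noncompartmental analysis using nominal doses and nominal sampling times.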

[4] = tested on: Hepatitis B virus; test: Antiviral activity against AAV-Hepatitis B virus infected in C57BL/6 mouse assessed as reduction in baseline HBV DNA production at 15 mg/kg, po bid for 56 days followed by induction of compound washout period measured after 7 days; assay type: functional; details: time 63 day
[5] = Cmax in C57BL/6J mouse at 5 mg/kg, po by LC-MS/MS analysis; assay type: ADME, organism-based; details: in vivo; method in brief: as §1
[6] = AUC (infinity) in C57BL/6J mouse at 5 mg/kg, po by LC-MS/MS analysis; assay type: ADME, organism-based; details: in vivo; method in brief: as §1
[7] = Clearance in Beagle dog at 1 mg/kg, iv by LC-MS/MS analysis; assay type: ADME, organism-based, Canis lupus familiaris; details: in vivo; method in brief: as §1
[8] = Oral bioavailability in C57BL/6J mouse at 5 mg/kg by LC-MS/MS analysis; assay type: ADME, organism-based; details: in vivo
Method in brief: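 Fasted male C57BL6 mice, Sprague–Dawley rats, beagle dogs, cynomolgus monkeys; single IV dose 1 mg/kg or PO solution 5 mg/kg in 80% PEG 400 in water; plasma concentrations measured, noncompartmental analysis with nominal doses and times; F from PO vs IV AUC.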

[9] = Volume of distribution at steady state in C57BL/6J mouse at 1 mg/kg, iv by LC-MS/MS analysis; assay type: ADME, organism-based; details: in vivo, read-out: Vdss
Method in brief: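 Fasted males (C57BL6 mice, Sprague−Dawley rats, beagle dogs, cynomolgus monkeys) given a single IV dose of 1 mg/kg in 80% PEG 400 in water. Plasma concentrations measured by LC-MS/MS. Vss derived by noncompartmental analysis using nominal dose and nominal sampling times.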

[10] = Plasma protein binding in Cynomolgous monkey at 1 uM incubated for 4 to 24 hrs by equilibrium dialysis method; assay type: ADME, cell-free, Macaca fascicularis; details: cynomolgus monkey, time 4-24 hrs, read-out: PPB (converted)
Method in brief: (§2)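 Rapid equilibrium dialysis in mouse, rat, dog, monkey or human plasma for 4 or 24 h; test concentrations 1, […].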

[11] = Plasma protein binding in human at 1 uM incubated for 4 to 24 hrs by equilibrium dialysis method; assay type: ADME, cell-free; details: time 4-24 hrs, read-out: PPB (converted); method in brief: as §2
[12] = Half life in C57BL/6J mouse at 1 mg/kg, iv by LC-MS/MS analysis; assay type: ADME, organism-based; details: in vivo; method in brief: as §1
[13] = tested on: Hepatitis B virus; test: Antiviral activity against HBV infected in human primary hepatocyte cells assessed as decrease in HBV DNA production pre-infected cells with virus followed by compound treatment for 3 days and subsequent replacement of medium with compound measured after 4 days by qPCR analysis; assay type: functional, organism-based
Method in brief: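 Primary human hepatocytes, 80,000/well, infected at MOI 100 in medium with 4% PEG, 2% DMSO, 10% FBS for 24 h, then washed. Compound from 2000 nM in 1/5 dilutions added on day 5 and refreshed on day 8. Medium collected on day 12; extracellular HBV DNA extracted and quantified by qPCR. n = 5 independent experiments.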

[14] = AUC (infinity) in C57BL/6J mouse at 1 mg/kg, iv by LC-MS/MS analysis; assay type: ADME, organism-based; details: in vivo; method in brief: as §1
[15] = Toxicity in C57BL/6 mouse infected with AAV-Hepatitis B virus assessed as change in ALT level at 15 to 50 mg/kg, po qd for 56 days followed by induction of compound washout period for 14 days; assay type: organism-based; details: in vivo, 1680 h, dose 15-50 mg/kg, time 70 day
[16] = Apparent permeability across apical to basal side in human Caco-2 cells at 1 uM incubated for 1 hr; assay type: ADME, cell-based
Method in brief: (§3)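 Bidirectional transport across Caco-2 cells in HBSS, pH 7.4, 0.1% final DMSO. Compound was tested at 1 or 2 μM for 1 h at 37 °C, 5% CO2. Apical and basal samples gave apparent permeability A→B and B→A, and the efflux ratio.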

[17] = Clearance in Sprague-Dawley rat at 1 mg/kg, iv by LC-MS/MS analysis; assay type: ADME, organism-based; details: in vivo; method in brief: as §1
[18] = target: T1, Cytochrome P450 2B6 (Homo sapiens, UniProt P20813); test: Induction of CYP2B6 (unknown origin) in human hepatocytes upto 30 uM; assay type: ADME, cell-based, Hepatocyte
T1 sequence (P20813 whole entry): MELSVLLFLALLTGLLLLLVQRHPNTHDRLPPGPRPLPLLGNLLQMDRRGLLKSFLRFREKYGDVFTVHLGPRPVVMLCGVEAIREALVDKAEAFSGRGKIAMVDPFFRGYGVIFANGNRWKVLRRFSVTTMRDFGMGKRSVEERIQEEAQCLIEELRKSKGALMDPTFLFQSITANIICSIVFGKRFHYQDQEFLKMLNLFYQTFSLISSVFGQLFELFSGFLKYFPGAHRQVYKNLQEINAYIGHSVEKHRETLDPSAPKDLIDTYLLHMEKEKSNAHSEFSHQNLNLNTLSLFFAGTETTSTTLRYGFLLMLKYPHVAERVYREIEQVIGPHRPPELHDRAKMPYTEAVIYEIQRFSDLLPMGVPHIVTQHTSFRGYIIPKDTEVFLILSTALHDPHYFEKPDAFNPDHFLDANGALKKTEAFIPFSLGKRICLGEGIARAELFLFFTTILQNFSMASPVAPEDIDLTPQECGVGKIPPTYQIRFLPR

[19] = Effect on differentiation of human HPC cells upto 10 uM; assay type: toxicity, cell-based
[20] = Prodrug conversion in Sprague-Dawley rat assessed as formation of N-(3-cyano-4-fluorophenyl)-4-(2-((3-ethynyloxetan-3-yl)amino)-2-oxoacetyl)-1,3,5-trimethyl-1H-pyrrole-2-carboxamide metabolite at 37.8 mg/kg, po measured for 24 hrs; assay type: ADME, organism-based; details: in vivo
Method in brief: (§4)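 Single oral prodrug dose at molar equivalent of 30 mg/kg (rats) or […] of parent in 95% PEG 400/5% copovidone; whole blood collected into 4 volumes 75% MeOH/25% acetonitrile, centrifuged, parent quantified by LC-MS/MS; noncompartmental PK analysis.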

[21] = Plasma protein binding in dog at 2 uM incubated for 4 to 24 hrs by equilibrium dialysis method; assay type: ADME, cell-free, Canis lupus familiaris; details: time 4-24 hrs, read-out: PPB (converted)
Method in brief: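 Rapid equilibrium dialysis in mouse, rat, dog, monkey or human plasma for 4 or 24 h at 2 μM.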

[22] = Prodrug conversion in Beagle dog assessed as formation of N-(3-cyano-4-fluorophenyl)-4-(2-((3-ethynyloxetan-3-yl)amino)-2-oxoacetyl)-1,3,5-trimethyl-1H-pyrrole-2-carboxamide metabolite at 6.3 mg/kg, po measured for 24 hrs; assay type: ADME, organism-based, Canis lupus familiaris; details: in vivo; method in brief: as §4
[23] = Efflux ratio of apparent permeability in human Caco-2 cells at 2 uM incubated for 1 hr; assay type: ADME, cell-based; method in brief: as §3

Compound: C#CC1(NC(=O)C(=O)c2c(C)c(C(=O)Nc3ccc(F)c(C#N)c3)n(C)c2C)COC1
Activity [1]: inactive
Activity [2]: Non-toxic
half-life [3]: 111 min
Activity [4]: -2.16 log10IU/ml
Cmax [5]: 2290 ng/mL
AUC(0-inf) [6]: 7990 ng·h/mL
clearance [7]: 1.97 mL/min/kg
bioavailability [8]: 115%
Vd [9]: 1 L/kg
fraction unbound at 1 µM [10]: 0.284
fraction unbound at 1 µM [11]: 0.191
half-life [12]: 82.2 min
EC50 [13]: 1.98 nM
AUC(0-inf) [14]: 1390 ng·h/mL
Activity [15]: Non-toxic
Papp A→B at 1 h, 1 µM [16]: 1.8 ×10⁻⁶ cm/s
clearance [17]: 6.09 mL/min/kg
Activity [18]: Not_active
Activity [19]: Non-toxic

Drug metabolism [20]: metabolite_detected
fraction unbound at 2 µM [21]: 0.179
Drug metabolism [22]: metabolite_detected
efflux ratio at 1 h, 2 µM [23]: 1.9
Compound: C#CC1(N(COP(=O)([O-])[O-])C(=O)C(=O)c2c(C)c(C(=O)Nc3ccc(F)c(C#N)c3)n(C)c2C)COC1.[Na+].[Na+]
